ALR inh – human ALR oxidase inhibition via reduced H2O2. purified ALR, DTT oxidation, H2O2 HRP-luminol luminescence. inhibition, % (test concentration not listed). hit rate 3.8% among 290,000. AID 485317;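 active = mean replicate inhibition above about 79%, with every replicate also reaching it, limit read from the data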
Target sequence (P55789 whole entry, looked up): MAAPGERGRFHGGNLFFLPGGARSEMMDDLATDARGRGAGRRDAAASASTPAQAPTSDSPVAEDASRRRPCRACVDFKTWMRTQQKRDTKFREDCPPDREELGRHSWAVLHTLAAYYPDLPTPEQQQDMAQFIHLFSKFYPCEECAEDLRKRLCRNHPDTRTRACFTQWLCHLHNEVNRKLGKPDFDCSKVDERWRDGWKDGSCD
DYRK1A inh – blocks rat Dyrk1A kinase activity; Q63470; ADP-Glo luminescence, NFATc1 peptide; inhibition, % at 12.5 µM; hit rate 0.43% among 310,000; in the data active = inhibition above about 50%;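 also: plate controls were vehicle with enzyme for no effect and no enzyme for full effect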
Rtt109 Vps75 – C. albicans Rtt109 histone acetyltransferase inhibition; Q5AAJ8; inhibition, % at 34.9 µM; purified Rtt109/Vps75, ThioGlo CoA-SH fluorescence, 4 h; hit rate 0.16% among 330,000;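 active = inhibition of at least 50% in every replicate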
CAL PDZ FP-1 – blocks peptide binding to the human CAL PDZ domain. Q9HD26. inhibition, % at 24.9 µM. purified CAL PDZ, TMR-peptide fluorescence polarization, 1 h. hit rate 0.92% among 300,000. AID 602252;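 active = mean inhibition of at least 30% with at least half of replicates also reaching 30%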;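 also: 0% = DMSO neutral control and 100% = excess unlabeled competitor peptide PRC23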
CAL PDZ FP-2 – blocks peptide binding to human CAL PDZ domain. inhibition, % at 20 µM. purified CAL PDZ, TMR-peptide fluorescence polarization, 1 h. Q9HD26. AID 504414. hit rate 0.02% among 330,000;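 active = highest replicate inhibition of at least 40%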;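 also: plate controls were DMSO neutral control wells for no effect and unlabeled competitor peptide control wells for full effect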
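Material: tagged CAL PDZ domain; buffer or medium: 25 mM sodium phosphate pH 7.4, 150 mM NaCl, TCEP, IgG, Thesit; compound dosing: single point, 20 µM; schedule: 1 h incubation at room temperature before polarization reading; measured by: FP readout, S and P plane fluorescence; read-out basis: percent inhibition from loss of millipolarization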
* = called active by the depositor; ? = inconclusive; nt = not tested or not shown. Hits are enriched below; roughly 4.3% of the tested compounds scored in any of these assays.

SMILES | ALR inh | DYRK1A inh | Rtt109 Vps75 | CAL PDZ FP-1 | CAL PDZ FP-2
O=C(CCc1nnc(Cc2ccc3c(c2)OCO3)o1)NC(c1ccccn1)C(F)(F)F (stereo not drawn) | 0.9 | 2.8 | 0.9 | 4.5 | -0.2
CCOC(=O)c1[nH]c(C)c(CN(C(C)=O)c2ccc(OCC)cc2)c1C | -24.4 | -1.7 | 4.9 | -0.2 | 0.7
Cc1c(C(=O)O)oc2c1/C(=N\O)CC(C)(C)C2 | 1.1 | 10.9 | -0.3 | nt | -0.2
Cc1cc(C)c(C(=O)N2CCCC(CNS(=O)(=O)N(C)C)C2)o1 (stereo not drawn) | -0.2 | -2.5 | 22.2 | -2.6 | -0.9
CCCN(C(=O)c1cc(Cl)nc2ccccc12)c1c(N)n(Cc2ccccc2)c(=O)[nH]c1=O | -16.8 | nt | -4.6 | 2.5 | -2.7
COCCNC(=O)CS(=O)Cc1nc(-c2ccc(Cl)cc2)oc1C (stereo not drawn) | nt | 2.1 | 0.8 | 1.1 | 1.3
O=S(=O)(c1cccc(-c2nnco2)c1)N1CCOCC1 | -3.7 | -3.7 | -7.4 | -3.1 | 0.1
Cc1ccc(CS(=O)(=O)Cc2ccc(C(=O)NCCCN3CC(C)CC(C)C3)o2)cc1 (stereo not drawn) | -25.2 | -1.0 | -0.4 | -4.6 | 0.4
OC(CNCC1CCCO1)Cn1c2ccc(Cl)cc2c2cc(Cl)ccc21 (stereo not drawn) | -13.0 | 2.2 | ? | 43.8* | -1.2
CCC(C(=O)Nc1ccc(C(=O)Nc2ccccc2C(=O)O)cc1)c1ccccc1 (stereo not drawn) | 79.4* | 5.3 | 9.6 | -9.9 | -7.0
CCn1c(C)c(C(C)=O)c(N2CCN(c3ccccc3)CC2)nc1=S | 96.7* | -3.0 | 12.2 | 0.9 | 0.1
CCN1CCN(C(CNS(=O)(=O)c2ccccc2)c2ccccc2)CC1 (stereo not drawn) | -1.3 | -5.3 | -2.7 | 42.6* | 0.2
NC(=S)NNc1c(F)c(F)c(F)c(F)c1F | 97.5* | 6.3 | 9.2 | 0.8 | -1.9
COc1ccc(NC2=C(C(C)=O)C(c3ccc(N(C)C)cc3)C(C(C)=O)C(C)(O)C2)cc1 (stereo not drawn) | 91.2* | -3.5 | -3.9 | 6.3 | 0.0
CCSc1nnc(NC(=O)CCN2C(=O)C3CCCCC3C2=O)s1 (stereo not drawn) | -5.2 | nt | -0.1 | -2.6 | 0.0
Cc1cc(Cl)c(OCCCCNC(C)(C)C)c(Br)c1 | -1.3 | nt | nt | nt | nt
COc1ccc(NC(=O)CSc2nnc(-c3ccccc3C)n2N)cc1 | 99.3* | -2.7 | -5.7 | 2.8 | 0.9
C(/CCc1ccccc1)=N\Nc1nc2ccccc2[nH]1 | 98.2* | -0.5 | 0.9 | 0.0 | 0.5
Cc1ccc(NCc2nnc(SC(C)C(=O)N/N=C/c3ccc(C)o3)n2-c2ccccc2)cc1 (stereo not drawn) | 18.2 | -0.5 | -3.4 | -2.9 | -0.9
CCC(C)(C)c1ccc(OCCCC[n+]2cccc(C)c2)c(C(C)(C)CC)c1 | nt | 6.1 | ? | -4.3 | -2.8
O=C1CCC(C(=O)N(Cc2cccs2)C2(C(=O)NC3CCCCC3)CCCCC2)N1 (stereo not drawn) | 74.7 | nt | -9.4 | -3.5 | -2.1
CC(C)(C=O)C1=CC(=O)c2ccccc2C1=O | 96.0* | 8.9 | -1.6 | 2.3 | 0.3
Cc1c(O)ccc2c(CN3CCN(CCO)CC3)cc(=O)oc12 | 90.0* | 21.8 | 4.3 | -3.2 | 0.7
CC(C)CNC1CS(=O)(=O)CC1O (stereo not drawn) | -14.4 | 5.3 | -8.7 | -1.7 | -0.8
CCOc1ccc(C(=O)NNC2CC(=O)N(CCc3ccccc3)C2=O)cc1OC (stereo not drawn) | -3.6 | -1.5 | 3.8 | 0.6 | 0.1
SMILES | ALR inh | DYRK1A inh | Rtt109 Vps75 | CAL PDZ FP-1 | CAL PDZ FP-2
O=C(NC(=S)NC(=O)c1ccccc1F)c1ccccc1F | 89.2* | -6.0 | 4.7 | nt | -0.5
COc1ccc(-c2nc3ccccc3o2)cc1OC | 2.4 | -0.5 | 0.2 | -4.3 | 43.6*
O=S(=O)(c1ccccc1)c1cc(O)ccc1O | 97.8* | 1.2 | 4.1 | -2.6 | -4.5
Cc1ccc(NC(=O)CSCc2ccc(F)cc2)cc1 | 92.6* | -7.5 | 8.1 | -1.2 | 0.6
COc1cc(/C=N/n2c(C3CCCCC3)n[nH]c2=S)ccc1O | 98.1* | 14.2 | -0.2 | -1.8 | -0.7
NS(=O)(=O)c1ccc(NC(=O)Nc2ccc(Cl)cc2)cc1 | -6.2 | 2.9 | -12.8 | -5.4 | -3.7
C=CCc1ccc(O)c(-c2ccc(O)c(CC=C)c2)c1 | 97.7* | 10.3 | 22.4 | 4.1 | -0.2
CC(C)COc1ccc(N)cc1OCC(C)C | 98.7* | -4.3 | 6.1 | 0.5 | 2.5

Screening results as filed in PubChem.
